Calls of active or inactive are those of the source. The rule behind the calls is not given here.
Legend:
[1] = molecular target: T1, MAP kinase-interacting serine/threonine-protein kinase 2 (Homo sapiens, UniProt Q9HBH9); experiment: Inhibition of MNK2 (unknown origin) incubated for 60 mins using CREB as substrate in presence of ATP by LANCE Ultra kinase assay
Target sequence in this assay (Q9HBH9 whole entry): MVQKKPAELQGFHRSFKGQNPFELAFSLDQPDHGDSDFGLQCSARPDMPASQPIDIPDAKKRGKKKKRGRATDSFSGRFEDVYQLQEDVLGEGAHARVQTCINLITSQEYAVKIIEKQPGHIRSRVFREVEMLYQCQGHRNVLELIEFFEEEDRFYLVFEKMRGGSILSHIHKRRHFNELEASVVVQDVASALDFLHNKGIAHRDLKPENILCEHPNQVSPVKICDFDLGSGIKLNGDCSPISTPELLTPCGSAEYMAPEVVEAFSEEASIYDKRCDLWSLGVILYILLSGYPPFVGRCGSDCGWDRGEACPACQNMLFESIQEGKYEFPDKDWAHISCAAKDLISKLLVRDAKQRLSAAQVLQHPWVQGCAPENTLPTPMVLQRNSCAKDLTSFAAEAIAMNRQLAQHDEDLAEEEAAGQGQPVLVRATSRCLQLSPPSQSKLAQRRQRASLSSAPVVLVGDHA

mTORC1 (Homo sapiens) = mTORC1 (Homo sapiens) (UniProt P42345+Q8N122+Q9BVC4); experiment: Inhibition of mTORC1 in human LNCaP C4-2B cells assessed as inhibition of phosphorylation of S6K at Thr389 at 5 uM incubated for 2 hrs by Western blot analysis; format: cell-based
Outline: (§1)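 C4-2B prostate cancer cells treated with inhibitor; lysates probed by Western blot for p-eIF4E, p-S6K (Thr389), p-rpS6 (Ser240/244) and p-AKT (Ser473).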

mTORC2 (Homo sapiens) = mTORC2 (Homo sapiens) (UniProt P42345+Q6R327+Q9BVC4+Q9BPZ7); experiment: Inhibition of mTORC2 in human LNCaP C4-2B cells assessed as inhibition of phosphorylation of AKT at Ser473 at 5 uM incubated for 2 hrs by Western blot analysis; format: cell-based; outline: as §1
[2] = molecular target: T1, MAP kinase-interacting serine/threonine-protein kinase 2; experiment: Inhibition of MNK2 (unknown origin) at 3 uM in presence of ATP by kinase assay
Outline: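 Single-point kinase profiling: inhibitor tested at 3 μM against a panel of 60 kinases from different families, activity presented as heatmap.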
Target sequence in this assay (Q9HBH9 whole entry, looked up): as the sequence (Q9HBH9 whole entry) above

[3] = molecular target: Dual specificity protein kinase CLK1 (Homo sapiens) (UniProt P49759); experiment: Inhibition of CLK1 (unknown origin) at 3 uM in presence of ATP by kinase assay
Chain of Dual specificity protein kinase CLK1 (Homo sapiens) (P49759 whole entry, looked up): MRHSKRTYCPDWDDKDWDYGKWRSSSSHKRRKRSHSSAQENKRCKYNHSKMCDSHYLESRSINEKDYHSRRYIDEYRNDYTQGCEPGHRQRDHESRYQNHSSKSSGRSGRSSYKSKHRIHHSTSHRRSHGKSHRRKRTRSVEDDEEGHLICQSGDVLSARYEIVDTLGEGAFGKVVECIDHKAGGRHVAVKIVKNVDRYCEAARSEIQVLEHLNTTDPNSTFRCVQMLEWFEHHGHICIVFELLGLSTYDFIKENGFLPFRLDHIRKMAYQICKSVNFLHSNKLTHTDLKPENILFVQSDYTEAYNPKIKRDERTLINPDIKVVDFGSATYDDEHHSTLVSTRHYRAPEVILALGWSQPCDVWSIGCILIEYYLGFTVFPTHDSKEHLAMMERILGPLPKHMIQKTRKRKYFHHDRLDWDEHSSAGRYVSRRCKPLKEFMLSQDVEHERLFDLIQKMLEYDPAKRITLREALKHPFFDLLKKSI

A549 [4] = experiment: Induction of cell cycle arrest in human A549 cells assessed as decrease in cyclin B1 level at 5 uM incubated for 24 hrs by Western blot analysis; format: functional, cell-based
Outline: (§2)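 A549 and MDA-MB-231 cells treated 24 h with 5 μM; lysates resolved by SDS-PAGE and immunoblotted for cyclin B1, cyclin D3 and MMP-3.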

MDA-MB-231 [5] = experiment: Induction of cell cycle arrest in human MDA-MB-231 cells assessed as decrease in cyclin D3 level at 5 uM incubated for 24 hrs by Western blot analysis; format: functional, cell-based; outline: as §2
A549 [6] = experiment: Induction of cell cycle arrest in human A549 cells assessed as accumulation of cells at G2/M phase at 5 uM incubated for 8 hrs by propidium iodide staining based flow cytometry (Rvb=6.5%); format: functional
A549 [7] = experiment: Induction of cell cycle arrest in human A549 cells assessed as accumulation of cells at G2/M phase at 5 uM incubated for 16 hrs by propidium iodide staining based flow cytometry (Rvb=11.8%); format: functional
A549 [8] = experiment: Induction of cell cycle arrest in human A549 cells assessed as accumulation of cells at S phase at 5 uM incubated for 8 hrs by propidium iodide staining based flow cytometry (Rvb=1.7%); format: functional
A549 [9] = experiment: Induction of cell cycle arrest in human A549 cells assessed as accumulation of cells at S phase at 5 uM incubated for 16 hrs by propidium iodide staining based flow cytometry (Rvb=12.8%); format: functional
A549 [10] = experiment: Induction of cell cycle arrest in human A549 cells assessed as accumulation of cells at S phase at 5 uM incubated for 20 hrs by propidium iodide staining based flow cytometry (Rvb=13.6%); format: functional
A549 [11] = experiment: Induction of cell cycle arrest in human A549 cells assessed as accumulation of cells at G0/G1 phase at 5 uM incubated for 8 hrs by propidium iodide staining based flow cytometry (Rvb=91.7%); format: functional
A549 [12] = experiment: Induction of cell cycle arrest in human A549 cells assessed as accumulation of cells at G0/G1 phase at 5 uM incubated for 20 hrs by propidium iodide staining based flow cytometry (Rvb=70.9%); format: functional
A549 [13] = experiment: Downregulation of MMP-3 in human A549 cells at 5 uM incubated for 24 hrs by Western blot anlaysis; format: functional, cell-based; outline: as §2
MDA-MB-231 [14] = experiment: Downregulation of MMP-3 in human MDA-MB-231 cells at 5 uM incubated for 24 hrs by Western blot anlaysis; format: functional, cell-based; outline: as §2
A549 [15] = experiment: Antimigratory activity against human A549 cells assessed as inhibition of cell migration at 5 uM and measured upto 24 hrs by scratch wound healing assay; format: functional, cell-based
Outline: (§3)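 Scratch wound-healing: A549 or MDA-MB-231 monolayers wounded, then exposed to 5 μM compound or DMSO; wound imaged at 6 and 24 h; percentage change in wound area quantified by image analysis at each time point.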

MDA-MB-231 [16] = experiment: Antimigratory activity against human MDA-MB-231 cells assessed as inhibition of cell migration at 5 uM and measured upto 24 hrs by scratch wound healing assay; format: functional, cell-based; outline: as §3
[17] = Cmax in mouse at 25 mg/kg, iv and measured upto 24 hrs; format: ADME, organism-based; design: dose 25 mg/kg, time < 24 hrs, route iv; settings: in vivo
[18] = Tmax in mouse at 25 mg/kg, iv and measured upto 24 hrs; format: ADME, organism-based; settings: in vivo
[19] = Clearance in mouse at 25 mg/kg, iv and measured upto 24 hrs; format: ADME, organism-based; settings: in vivo
[20] = Tmax in mouse at 50 mg/kg, po and measured upto 24 hrs; format: ADME, organism-based; settings: in vivo
[21] = Oral bioavailability in mouse at 50 mg/kg and 25 mg/kg, iv and measured upto 24 hrs; format: ADME, organism-based; settings: in vivo
[22] = system: MAP kinase-interacting kinase MNK1/2 (Homo sapiens); experiment: Inhibition of MNK in human A549 cells assessed as reduction in IL-8 level at 1 to 10 uM incubated for 48 hrs by ELISA; settings: dose 1-10 µM
[23] = system: MAP kinase-interacting kinase MNK1/2 (Homo sapiens); experiment: Inhibition of MNK in human A549 cells assessed as reduction in MCP-1 level at 1 to 10 uM incubated for 48 hrs by ELISA; settings: dose 1-10 µM
[24] = system: MAP kinase-interacting kinase MNK1/2 (Homo sapiens); experiment: Inhibition of MNK in human A549 cells assessed as reduction in TNF-alpha level at 1 to 10 uM incubated for 48 hrs by ELISA; settings: dose 1-10 µM
[25] = system: MAP kinase-interacting kinase MNK1/2 (Homo sapiens); experiment: Inhibition of MNK in human PC-3 cells assessed as inhibition of eIF4E phosphorylation at 3 uM incubated for 2 hrs by Western blot analysis
[26] = system: MAP kinase-interacting kinase MNK1/2 (Homo sapiens); experiment: Inhibition of MNK in human A549 cells assessed as inhibition of eIF4E phosphorylation at 3 uM incubated for 2 hrs by Western blot analysis
[27] = system: MAP kinase-interacting kinase MNK1/2 (Homo sapiens); experiment: Inhibition of MNK in human LNCaP C4-2B cells assessed as inhibition of eIF4E phosphorylation at 5 uM incubated for 2 hrs by Western blot analysis
[28] = system: MAP kinase-interacting kinase MNK1/2 (Mus musculus); experiment: Inhibition of MNK in wild type mouse MEF cells assessed as inhibition of eIF4E phosphorylation at 3 uM incubated for 2 hrs by Western blot analysis

IC50 [1]: 8.6 nM | inhibition (mTORC1 (Homo sapiens)): inactive | inhibition (mTORC2 (Homo sapiens)): inactive | inhibition [2]: 100% | inhibition [3]: Active | Cmax [17]: 32100 ng/mL | Tmax [18]: 4.8 min | clearance [19]: 5.13 mL/min/kg | Tmax [20]: 1 h | bioavailability [21]: 60.9% | inhibition [22]: Active | inhibition [23]: Active | inhibition [24]: Active | inhibition [25]: Active | inhibition [26]: Active | inhibition [27]: Active | inhibition [28]: Active
SMILES: CN1CCN(C(=O)c2ccc(-c3nn4c(-c5ccc(C#N)cc5)cnc4s3)cc2)CC1
Activity (A549 [4]): Active | Activity (MDA-MB-231 [5]): Active | Activity (A549 [6]): 9% | Activity (A549 [7]): 5.2% | Activity (A549 [8]): 2.7% | Activity (A549 [9]): 5.2% | Activity (A549 [10]): 3.3% | Activity (A549 [11]): 88.2% | Activity (A549 [12]): 91.4% | Activity (A549 [13]): Active | Activity (MDA-MB-231 [14]): Active | Activity (A549 [15]): Active | Activity (MDA-MB-231 [16]): Active
